In the library only some 4.8% were active in any assay of this set; here they are far more common.
STAT1 act: increases IFN-gamma driven STAT1 reporter signal; NIH 3T3 STAT1-luciferase reporter, luminescence; 100% = IFN-gamma alone, no compound; activation (% of control), % at 5.5 µM; actives 2.6% (n = 200,000); AID 932;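 active = activation above the screen-wide mean activation plus 3 SD, cut at about 130% in these data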;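 also: raw ratio to IFN-gamma control signal so 100% means no change and 0% no light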
APP 5UTR inh: APP translation inhibition; actives 0.82% (n = 190,000); SH-SY5Y APP 5'UTR-luciferase reporter, luminescence; inhibition, % at 2 µM; AID 1285;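 active = inhibition above a set limit, derived from the sample mean plus 3 SD, cut at about 45% in these data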
APP 5'UTR act: APP 5'UTR luciferase reporter activation; SH-SY5Y APP 5'UTR luciferase reporter, luminescence; zero percent = DMSO vehicle wells; activation, % at 2 µM; actives 1% (n = 190,000); AID 1276;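 active = activation above a set limit, based on mean plus 3 SD of controls, cut at about 140% in these data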
FLuc inh counter: counter-screen for luciferase assay inhibitors: firefly luciferase inhibition; P08659; ATPLite firefly luciferase biochemical luminescence, 10 min; inhibition, % at 10 µM; actives 1.5% (n = 200,000); AID 1006;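 active = inhibition above about 50% when tested at 10 µM, limit read from the data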
Target sequence (P08659 whole entry, looked up): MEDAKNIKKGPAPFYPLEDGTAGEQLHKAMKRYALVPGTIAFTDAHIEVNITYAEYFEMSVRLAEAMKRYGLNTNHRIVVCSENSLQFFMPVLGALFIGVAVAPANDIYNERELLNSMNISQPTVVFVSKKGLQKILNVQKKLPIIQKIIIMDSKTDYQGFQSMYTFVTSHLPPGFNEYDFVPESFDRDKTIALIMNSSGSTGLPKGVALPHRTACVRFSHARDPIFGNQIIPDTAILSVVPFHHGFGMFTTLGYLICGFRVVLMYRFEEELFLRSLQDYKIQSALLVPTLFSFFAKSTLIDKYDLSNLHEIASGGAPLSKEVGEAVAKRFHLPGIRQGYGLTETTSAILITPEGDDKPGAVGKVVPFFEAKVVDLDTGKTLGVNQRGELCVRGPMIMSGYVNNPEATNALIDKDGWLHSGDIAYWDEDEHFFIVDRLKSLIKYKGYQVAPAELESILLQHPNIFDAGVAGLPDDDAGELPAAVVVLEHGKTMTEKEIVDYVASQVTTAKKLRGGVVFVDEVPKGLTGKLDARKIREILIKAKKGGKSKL
NF-kB neuron act: NF-kB expression increase, human neuronal cells | AID 1239 | NF-kB reporter expression; hits give high values | fold change at 12.5 µM | actives 1.6% (n = 190,000); in the data active = fold change above about 3.3
FLuc stim CS: firefly luciferase counter-screen for stimulation assays; ATPlite luciferase biochemical, luminescence, 10 min; 0 = ATP-free wells, 1 = DMSO control; activation factor at 10 µM; 200,000 tested, under 10 active;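 active = luciferase activation factor, scaled between plate controls, of at least 2 with compound at 10 µM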
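System: luciferase plus luciferin reagent, cell-free; medium: PBS as buffer for the ATP substrate; dosing: test compounds dosed from 2 mM stocks in 100% DMSO; timing: 10 min post-reagent at room temperature; measured by: luminescence measurement of luciferase light output; evaluation: luciferase activation, seen as luminescence increase over controls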
Active calls of the source: *.

For CN(CCO)c1c2c(nc3cc(-c4cccc(F)c4)nn13)CCCC2 the results were STAT1 act 142*, APP 5UTR inh -153, APP 5'UTR act 153*, FLuc inh counter 13, NF-kB neuron act 2.1 and FLuc stim CS 0.9.
For BrC(=C\c1ccccc1)/C=N/Nc1nc(N2CCOCC2)nc(N2CCOCC2)n1 the results were STAT1 act 82, APP 5UTR inh 63*, APP 5'UTR act -63, FLuc inh counter -8, NF-kB neuron act 0.59 and FLuc stim CS 1.1.
`COc1ccccc1N/C(N)=N/c1nc(C(F)(F)F)cc(=O)[nH]1` gave STAT1 act 88, APP 5UTR inh -4, APP 5'UTR act 4, FLuc inh counter -2, NF-kB neuron act 0.96 and FLuc stim CS 1.
Screening O=C(CSCc1ccccc1Cl)NN=C1CCCCCC1 returned STAT1 act 103, APP 5UTR inh 3, APP 5'UTR act -3, FLuc inh counter -6, NF-kB neuron act 1.1 and FLuc stim CS 1.1.
Screening O=C(CCCc1ccccc1)NCCC1=CCCCC1 returned STAT1 act 136*, APP 5UTR inh 16, APP 5'UTR act -16, FLuc inh counter -3, NF-kB neuron act 1.3 and FLuc stim CS 1.
For C/C(NC(=O)c1cccs1)=C1\C(=O)C[C@@H]2[C@H]1C2(C)C the results were STAT1 act 130*, APP 5UTR inh -37, APP 5'UTR act 37, FLuc inh counter 8, NF-kB neuron act 2 and FLuc stim CS 0.9.
CCOc1ccccc1C(=O)Nc1ccsc1C(=O)OC was read as STAT1 act 104, APP 5UTR inh 85*, APP 5'UTR act -85, FLuc inh counter -3, NF-kB neuron act 1.5 and FLuc stim CS 1.
`CCOC(=O)c1c(C)nc2c(c1-c1ccc(Cl)cc1)C(=O)CC(C)(C)C2` gave STAT1 act 96, APP 5UTR inh 6, APP 5'UTR act -6, FLuc inh counter -4, NF-kB neuron act 0.82 and FLuc stim CS 1.
COc1cc(CC(=O)OCC(=O)c2ccc3c(c2)OCCO3)cc(OC)c1OC was read as STAT1 act 98, APP 5UTR inh 94*, APP 5'UTR act -94, FLuc inh counter 3, NF-kB neuron act 3 and FLuc stim CS 1.
Cc1cc2c(cc1C)C(c1cccc([N+](=O)[O-])c1)CC(=O)N2 (configuration not stated) was read as STAT1 act 94, APP 5UTR inh -4, APP 5'UTR act 4, FLuc inh counter -5, NF-kB neuron act 0.84 and FLuc stim CS 1.1.
Screening Oc1ccc2ccccc2c1N=Nc1ccccn1 returned STAT1 act 93, APP 5UTR inh 83*, APP 5'UTR act -83, FLuc inh counter 16, NF-kB neuron act 1.2 and FLuc stim CS 0.8.
O=C(Nc1ccc2c3c(cccc13)CC2)c1ccc(Br)o1 was read as STAT1 act 131*, APP 5UTR inh -16, APP 5'UTR act 16, FLuc inh counter -3, NF-kB neuron act 2 and FLuc stim CS 1.
CCOC(=O)c1[nH]c2c(c1-c1ccc(OC)cc1)C(=O)CC(c1ccc(OC)c(OC)c1)C2 (configuration not stated) was read as STAT1 act 99, APP 5UTR inh 11, APP 5'UTR act -11, FLuc inh counter 8, NF-kB neuron act 0.59 and FLuc stim CS 0.9.
COC(=O)Cc1ccc(NC(=S)N2CCN(c3ccc(OC)cc3)CC2)cc1 was read as STAT1 act 93, APP 5UTR inh -5, APP 5'UTR act 5, FLuc inh counter -3, NF-kB neuron act 0.97 and FLuc stim CS 1.
CN(C)c1ccc(C2=NOC(CN3C(=O)c4ccccc4S3(=O)=O)C2)cc1 (configuration not stated) was read as STAT1 act 147*, APP 5UTR inh -93, APP 5'UTR act 93, FLuc inh counter 10, NF-kB neuron act 3.4* and FLuc stim CS 0.9.
CCC(=O)NC(c1cccs1)c1cc(Cl)c2cccnc2c1O (configuration not stated) was read as STAT1 act 105, APP 5UTR inh 61*, APP 5'UTR act -61, FLuc inh counter -5, NF-kB neuron act 0.86 and FLuc stim CS 1.1.
For Cc1cccc(C)c1NS(=O)(=O)c1ccc2c(c1)C(=O)c1ccccc1C2=O the results were STAT1 act 110, FLuc inh counter -3, NF-kB neuron act 1.3 and FLuc stim CS 1.
Screening COC(=O)C(C)(C)ONC(=O)Nc1ccc(C)cc1 returned STAT1 act 112, APP 5UTR inh -2, APP 5'UTR act 2, FLuc inh counter 14, NF-kB neuron act 1.4 and FLuc stim CS 0.9.
For O=C(OCC(=O)c1cccs1)c1ccccc1 the results were STAT1 act 140*, APP 5UTR inh -54, APP 5'UTR act 54, FLuc inh counter 50*, NF-kB neuron act 5.5* and FLuc stim CS 0.5.
`Cc1[nH][nH]c(=O)c1C(c1c(C)[nH][nH]c1=O)c1cn(Cc2ccccc2Cl)c2ccccc12` gave STAT1 act 104, APP 5UTR inh 49*, APP 5'UTR act -49, FLuc inh counter -8, NF-kB neuron act 0.81 and FLuc stim CS 1.1.
CC1CCN(C(=O)c2cc3ccccc3o2)CC1 was read as STAT1 act 126, APP 5UTR inh -50, APP 5'UTR act 50, FLuc inh counter 17, NF-kB neuron act 2.3 and FLuc stim CS 0.8.
`Fc1cccc2sc(Nc3nnc(-c4ccccc4)o3)nc12` gave STAT1 act 112, APP 5UTR inh -56, APP 5'UTR act 56, FLuc inh counter 77*, NF-kB neuron act 2.5 and FLuc stim CS 0.2.
Screening CCc1ccc(NC(=S)N2CCCCCCC2)cc1 returned STAT1 act 119, APP 5UTR inh -34, APP 5'UTR act 34, FLuc inh counter 54*, NF-kB neuron act 2.1 and FLuc stim CS 0.5.
For CCCCC(=O)NC(=S)Nc1ccccc1C(=O)Nc1ccccc1 the results were STAT1 act 96, APP 5UTR inh 6, APP 5'UTR act -6, FLuc inh counter -5, NF-kB neuron act 1.1 and FLuc stim CS 1.1.
Screening CC(=O)Nc1ccc(OCC(=O)NC(C)C(C)C)cc1 (configuration not stated) returned STAT1 act 96, APP 5UTR inh -22, APP 5'UTR act 22, FLuc inh counter -5, NF-kB neuron act 1.2 and FLuc stim CS 1.1.
For Oc1c(C=Nc2ccccc2)sc2ccccc12 the results were STAT1 act 118, APP 5UTR inh -77, APP 5'UTR act 77, FLuc inh counter 95*, NF-kB neuron act 4.6* and FLuc stim CS 0.1.
For CCOc1cc(C(=O)Nc2ccc(S(=O)(=O)NC3=NCCCCC3)cc2)cc(OCC)c1OCC the results were STAT1 act 97, APP 5UTR inh 6, APP 5'UTR act -6, FLuc inh counter -3, NF-kB neuron act 0.78 and FLuc stim CS 1.

From PubChem BioAssay
